Experiments:
Rattus norvegicus = assay: Biodistribution in URB597-pretreated Sprague-Dawley rat brain parenchyma at 0.3 to 0.8 nmol, iv administered 30 mins after […]-treatment measured after 60 mins by gamma counting analysis; type: ADME, organism-based; settings: in vivo, 1 h
Outline: (§1)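 Rats (n = 3–4) were injected iv with [11C]-radiotracer as in the biodistribution procedure. At various times, whole brain was homogenized and exhaustively extracted with aqueous acetonitrile. Extracted (unbound) and tissue-bound radioactivity were counted. Binding rate was fitted to a one-phase exponential association, Y = Ymax(1 − exp(−KX)). Blocking used ip pretreatment with the FAAH inhibitor.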

[1] = Half life in URB597-pretreated Sprague-Dawley rat brain parenchyma at 0.3 to 0.8 nmol, iv administered 30 mins after […]-treatment; type: ADME, organism-based; outline: as §1
Cortex [2] = assay: Biodistribution in URB597-pretreated Sprague-Dawley rat brain cortex at 0.3 to 0.8 nmol, iv administered 30 mins after URB597-treatment measured after 40 mins by gamma counting analysis; type: ADME, organism-based; settings: in vivo
Outline: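 Rats received 2 mg/kg ip (2 mL/kg saline with Tween 80) of the FAAH inhibitor, or vehicle alone, 30 min before tracer. Tracer was 30–60 MBq iv by tail vein (0.3–0.8 nmol; buffered saline, 0.5% Tween 80), n = 5. Cortex was excised at 40 min, weighed, gamma counted and decay-corrected. Reported as SUV, mean ± SD. Compared with vehicle by Student's t test.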

Hypothalamus [3] = assay: Biodistribution in Sprague-Dawley rat brain hypothalamus at 0.3 to 0.8 nmol, iv after 40 mins by gamma counting analysis; type: ADME, organism-based; settings: in vivo
Outline: (§2)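 Conscious male Sprague–Dawley rats (300–350 g), n = 5 per time point, received 30–60 MBq [11C]-radiotracer (70–170 GBq/μmol; 0.3–0.8 nmol) iv by tail vein in buffered saline with 0.5% Tween 80. Decapitated at 2 or 40 min. Dissected regions were weighed and gamma counted, decay-corrected to injection. Reported as SUV (%ID/g […]), mean ± SD.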

Hypothalamus [4] = assay: Biodistribution in Sprague-Dawley rat brain hypothalamus at 0.3 to 0.8 nmol, iv after 2 mins by gamma counting analysis; type: ADME, organism-based; settings: in vivo; outline: as §2
Cortex [5] = assay: Biodistribution in Sprague-Dawley rat brain cortex at 0.3 to 0.8 nmol, iv after 40 mins by gamma counting analysis; type: ADME, organism-based; settings: in vivo; outline: as §2
Cortex [6] = assay: Biodistribution in Sprague-Dawley rat brain cortex at 0.3 to 0.8 nmol, iv after 2 mins by gamma counting analysis; type: ADME, organism-based; settings: in vivo; outline: as §2
[7] = Half life in phosphate buffer at pH 7.4 by HPLC analysis; type: physicochemical
[8] = 1-octanol-phosphate buffer partition coefficient, log D of the compound at pH 7.4; type: physicochemical; settings: octanol/water
Outline: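 Radiotracer partitioned between 1-octanol and 0.02 M phosphate buffer, pH 7.4. Each determination replicated six times.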

[9] = biological target: T1, Fatty-acid amide hydrolase 1 (Rattus norvegicus) (UniProt P97612); assay: Inhibition of FAAH-mediated [3H]anandamide hydrolysis in rat brain homogenate assessed as [3H]ethanolamine production at 100 nM incubated for 60 mins prior to substrate addition measured after 10 mins by liquid scintillation counting analysis relative to control; type: tissue-based
T1 sequence (whole entry): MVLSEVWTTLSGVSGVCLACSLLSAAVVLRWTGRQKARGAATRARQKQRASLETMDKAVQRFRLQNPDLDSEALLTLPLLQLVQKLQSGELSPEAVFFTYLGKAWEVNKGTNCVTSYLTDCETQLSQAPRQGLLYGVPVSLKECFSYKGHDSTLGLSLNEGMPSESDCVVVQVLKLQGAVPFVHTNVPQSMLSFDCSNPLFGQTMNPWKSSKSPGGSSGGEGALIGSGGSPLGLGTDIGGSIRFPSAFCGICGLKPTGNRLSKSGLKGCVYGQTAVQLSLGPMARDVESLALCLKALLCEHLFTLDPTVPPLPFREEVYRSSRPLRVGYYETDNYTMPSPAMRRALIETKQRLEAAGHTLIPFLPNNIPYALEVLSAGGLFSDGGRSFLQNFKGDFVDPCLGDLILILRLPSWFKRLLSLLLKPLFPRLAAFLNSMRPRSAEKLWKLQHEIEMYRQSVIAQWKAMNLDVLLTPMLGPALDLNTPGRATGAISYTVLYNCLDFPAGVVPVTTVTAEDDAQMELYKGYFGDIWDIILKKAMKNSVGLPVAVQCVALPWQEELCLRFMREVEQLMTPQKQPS
Outline: (§3)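 Rat brain homogenate (0.5 μg protein) preincubated with inhibitor 60 min, then 0.5 μM [3H]anandamide (ethanolamine-labelled) added and incubated a further 10 min at 37 °C. Reaction stopped with charcoal in 0.5 M HCl; aqueous [3H]ethanolamine counted by liquid scintillation with quench correction. Values are % inhibition ± SEM, n = 3.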

[10] = biological target: T1, Fatty-acid amide hydrolase 1 (Rattus norvegicus); assay: Inhibition of FAAH-mediated [3H]anandamide hydrolysis in rat brain homogenate assessed as [3H]ethanolamine production at 10 nM incubated for 60 mins prior to substrate addition measured after 10 mins by liquid scintillation counting analysis relative to control; type: tissue-based; outline: as §3
[11] = biological target: T1, Fatty-acid amide hydrolase 1 (Rattus norvegicus); assay: Inhibition of FAAH-mediated [3H]anandamide hydrolysis in rat brain homogenate assessed as [3H]ethanolamine production at 1 nM incubated for 60 mins prior to substrate addition measured after 10 mins by liquid scintillation counting analysis relative to control; type: tissue-based
Outline: (§4)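 Rat brain homogenate (0.5 μg protein) preincubated with inhibitor 60 min, then 0.5 μM [3H]anandamide (ethanolamine-labelled) added and incubated a further 10 min at 37 °C. Reaction stopped with charcoal in 0.5 M HCl; aqueous [3H]ethanolamine counted by liquid scintillation with quench correction.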

[12] = biological target: T1, Fatty-acid amide hydrolase 1 (Rattus norvegicus); assay: Inhibition of FAAH-mediated [3H]anandamide hydrolysis in rat brain homogenate assessed as [3H]ethanolamine production at 0.1 nM incubated for 60 mins prior to substrate addition measured after 10 mins by liquid scintillation counting analysis relative to control; type: tissue-based; outline: as §4
Plasma = assay: Percentage unbound in human plasma after 10 mins by ultrafiltration method; type: ADME, cell-free
Outline: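 Human plasma from 6 blood samples was spiked with [11C]-radiotracer, held 10 min at ambient temperature, then ultrafiltered by centrifugation. Ultrafiltrate and plasma were counted and weighed. Binding to the device was corrected using pH 7.4 phosphate buffer in place of plasma.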

Brain [13] = assay: Drug uptake in URB597-pretreated Sprague-Dawley rat brain parenchyma at 0.3 to 0.8 nmol, iv administered 30 mins after […]-treatment measured after 40 mins by gamma counting analysis; type: ADME, organism-based; settings: in vivo; outline: as §1
Brain [14] = assay: Drug uptake in URB597-pretreated Sprague-Dawley rat brain parenchyma at 0.3 to 0.8 nmol, iv administered 30 mins after […]-treatment measured after 5 mins by gamma counting analysis; type: ADME, organism-based; settings: in vivo; outline: as §1
[15] = biological target: T1, Fatty-acid amide hydrolase 1 (Rattus norvegicus); assay: Ratio of IC50 for FAAH in rat brain homogenate in the absence of preincubation phase to IC50 for FAAH in rat brain homogenate after 45 mins preincubation phase; type: tissue-based
[16] = biological target: T2, Fatty-acid amide hydrolase 1 (Rattus norvegicus, UniProt P97612); assay: Inhibition of FAAH-mediated [3H]anandamide hydrolysis in rat brain homogenate assessed as [3H]ethanolamine production incubated for 45 mins prior to substrate addition measured after 10 mins by liquid scintillation counting analysis; type: tissue-based
T2 sequence (P97612 whole entry): T1 sequence (whole entry)
Outline: (§5)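 Rat brain homogenate (0.5 μg protein) preincubated with inhibitor at 37 °C for 45 or 90 min, eight concentrations over 0.1–30 nM or six over 1–50 nM. Then 0.5 μM [3H]anandamide added for a further 10 min at 37 °C. Charcoal/HCl stop; [3H]ethanolamine in aqueous phase counted by scintillation. pI50 ± value reported, converted to IC50.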

[17] = biological target: T2, Fatty-acid amide hydrolase 1; assay: Inhibition of FAAH-mediated [3H]anandamide hydrolysis in rat brain homogenate assessed as [3H]ethanolamine production incubated for 90 mins prior to substrate addition measured after 10 mins by liquid scintillation counting analysis; type: tissue-based; outline: as §5

O=[11C](NC1CCCCC1)Oc1ccc(O)c(-c2ccccc2)c1
Drug uptake (Rattus norvegicus): 90% | half-life [1]: 6.6 min | SUV (Cortex [2]): 0.36 | SUV (Hypothalamus [3]): 1.14 | SUV (Hypothalamus [4]): 1.61 | Drug uptake (Cortex [5]): 80% | SUV (Cortex [5]): 2.49 | SUV (Cortex [6]): 2.4

O=[11C](NC1CCC1)Oc1ccc(O)c(-c2ccccc2)c1
SUV (Cortex [2]): 0.23 | SUV (Hypothalamus [3]): 1.48 | SUV (Hypothalamus [4]): 1.81 | Drug uptake (Cortex [5]): 80% | SUV (Cortex [5]): 3.37 | SUV (Cortex [6]): 2.68

O=C(NC1CCCC1)Oc1ccc(O)c(-c2ccccc2)c1
t1/2 [7]: 138 h | logD [8]: 2.8 | inhibition [9]: 99% | inhibition [10]: 80% | inhibition [11]: 15% | inhibition [12]: -8%

NC(=O)c1cccc(-c2cccc(OC(=O)NC3CCCCC3)c2)c1 [URB-597]
t1/2 [7]: 19 h | Fu (Plasma): 0.48% | logD [8]: 3.61

CCCCCCNC(=O)Oc1ccc(O)c(-c2ccccc2)c1
t1/2 [7]: 77 h | Fu (Plasma): 0.35% | logD [8]: 3.67 | inhibition [9]: 100% | inhibition [10]: 97% | inhibition [11]: 44% | inhibition [12]: 9%

O=[11C](NC1CCCC1)Oc1ccc(O)c(-c2ccccc2)c1
Drug uptake (Rattus norvegicus): 90% | half-life [1]: 5.5 min | Drug uptake (Brain [13]): Not Active | Drug uptake (Brain [14]): Not Active | SUV (Cortex [2]): 0.33 | SUV (Hypothalamus [3]): 1.22 | SUV (Hypothalamus [4]): 1.87 | Drug uptake (Cortex [5]): 80% | SUV (Cortex [5]): 3.09 | SUV (Cortex [6]): 2.36

CN1CCC(NC(=O)Oc2cccc(-c3ccccc3)c2)CC1
inhibition [9]: 13% | inhibition [10]: 6% | inhibition [11]: 9% | inhibition [12]: 6%

CN1CCC(NC(=O)Oc2ccc(O)c(-c3ccccc3)c2)CC1
t1/2 [7]: 25 h | inhibition [9]: 12% | inhibition [10]: 1% | inhibition [11]: -0.5% | inhibition [12]: 2%

O=C(NC1CCCCC1)Oc1cccc(C2=NCCO2)c1
t1/2 [7]: 5.1 h | logD [8]: 3.01 | inhibition [9]: 99% | inhibition [10]: 97% | inhibition [11]: 31% | inhibition [12]: 0.2%

CCCCCCN[11C](=O)Oc1ccc(O)c(-c2ccccc2)c1
SUV (Cortex [2]): 0.27 | SUV (Hypothalamus [3]): 1.25 | SUV (Hypothalamus [4]): 1.21 | Drug uptake (Cortex [5]): 80% | SUV (Cortex [5]): 2.49 | SUV (Cortex [6]): 1.63

O=C(NC1CCCC1)Oc1cccc(C2=NCCO2)c1
t1/2 [7]: 4.6 h | logD [8]: 2.35 | inhibition [9]: 99% | inhibition [10]: 40% | inhibition [11]: 4% | inhibition [12]: -2%

CN1CCC(NC(=O)Oc2cccc(C3=NCCO3)c2)CC1
t1/2 [7]: 0.8 h | inhibition [9]: 8% | inhibition [10]: 3% | inhibition [11]: 12% | inhibition [12]: 6%

O=C(NC1CCCCC1)Oc1ccc(O)c(-c2ccccc2)c1
Ratio IC50 [15]: 4 | IC50 [16]: 9.4 nM | t1/2 [7]: 121 h | IC50 [17]: 4.9 nM | Fu (Plasma): 0.75% | logD [8]: 2.85 | inhibition [9]: 101% | inhibition [10]: 69% | inhibition [11]: 4% | inhibition [12]: -2%

NC(=O)c1cccc(-c2cccc(O[11C](=O)NC3CCCCC3)c2)c1
SUV (Cortex [2]): 0.17 | SUV (Hypothalamus [3]): 0.51 | SUV (Hypothalamus [4]): 0.47 | Drug uptake (Cortex [5]): 80% | SUV (Cortex [5]): 0.94 | SUV (Cortex [6]): 0.79

O=C(NC1CCC1)Oc1ccc(O)c(-c2ccccc2)c1
t1/2 [7]: 89 h | logD [8]: 3.42 | inhibition [9]: 101% | inhibition [10]: 70% | inhibition [11]: 8% | inhibition [12]: -0.1%

CCCCCCNC(=O)Oc1cccc(C2=NCCO2)c1
Ratio IC50 [15]: 4 | IC50 [16]: 1.2 nM | t1/2 [7]: 8.7 h | IC50 [17]: 0.55 nM | logD [8]: 3.33 | inhibition [9]: 100% | inhibition [10]: 100% | inhibition [11]: 74% | inhibition [12]: 9%
